Source: ChEMBL document CHEMBL3297713, “Discovery, optimization, and biological evaluation of 5-(2-(trifluoromethyl)phenyl)indazoles as a novel class of transient receptor potential A1 (TRPA1) antagonists” (J Med Chem, 2014)

Experiments:
[1] = target: T1, Transient receptor potential cation channel subfamily V member 3 (Homo sapiens) (UniProt Q8NET8); assay: (§1) Antagonist activity at human TRPV3 expressed in CHOK1 cells assessed as inhibition of 2-APB-induced calcium flux incubated 10 mins prior to 2-APB addition by FLIPR assay relative to control; type: cell-based; design: concentration or dose not given beside the values; details: CHO-K1
T1 sequence (whole entry): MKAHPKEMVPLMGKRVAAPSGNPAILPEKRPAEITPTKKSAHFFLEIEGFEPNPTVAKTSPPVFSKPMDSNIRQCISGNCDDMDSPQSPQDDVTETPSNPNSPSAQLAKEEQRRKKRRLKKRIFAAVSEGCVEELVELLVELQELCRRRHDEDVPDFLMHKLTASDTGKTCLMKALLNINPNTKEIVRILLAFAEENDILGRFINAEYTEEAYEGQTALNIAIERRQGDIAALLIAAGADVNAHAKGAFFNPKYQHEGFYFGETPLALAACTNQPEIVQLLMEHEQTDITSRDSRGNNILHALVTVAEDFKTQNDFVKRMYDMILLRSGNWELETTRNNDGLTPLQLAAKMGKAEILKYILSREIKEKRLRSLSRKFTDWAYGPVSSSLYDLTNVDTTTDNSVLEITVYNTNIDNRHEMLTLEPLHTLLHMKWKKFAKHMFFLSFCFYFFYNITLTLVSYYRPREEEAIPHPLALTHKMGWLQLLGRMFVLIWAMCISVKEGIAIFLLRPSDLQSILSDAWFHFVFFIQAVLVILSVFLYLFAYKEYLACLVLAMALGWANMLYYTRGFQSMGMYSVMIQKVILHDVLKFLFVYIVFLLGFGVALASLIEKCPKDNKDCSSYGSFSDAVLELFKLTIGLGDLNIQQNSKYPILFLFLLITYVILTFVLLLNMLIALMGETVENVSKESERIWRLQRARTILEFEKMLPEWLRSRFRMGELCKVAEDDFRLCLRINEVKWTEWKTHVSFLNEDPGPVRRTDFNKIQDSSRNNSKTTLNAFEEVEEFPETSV

[2] = target: T2, Transient receptor potential cation channel subfamily V member 3 (Homo sapiens, UniProt Q8NET8); assay: as §1; type: cell-based, CHO-K1
T2 sequence (Q8NET8 whole entry): T1 sequence (whole entry)

[3] = target: Transient receptor potential cation channel subfamily A member 1 (Homo sapiens, UniProt O75762); assay: Antagonist activity at human TRPA1 expressed in CHO-TREX cells assessed as inhibition of dibenzo[b,f ][1,4]oxazepine-4-carboxamide-induced calcium flux incubated 10 mins prior to dibenzo[b,f ][1,4]oxazepine-4-carboxamide addition by FLIPR assay relative to control; type: cell-based
Sequence of Transient receptor potential cation channel subfamily A member 1 (O75762 whole entry): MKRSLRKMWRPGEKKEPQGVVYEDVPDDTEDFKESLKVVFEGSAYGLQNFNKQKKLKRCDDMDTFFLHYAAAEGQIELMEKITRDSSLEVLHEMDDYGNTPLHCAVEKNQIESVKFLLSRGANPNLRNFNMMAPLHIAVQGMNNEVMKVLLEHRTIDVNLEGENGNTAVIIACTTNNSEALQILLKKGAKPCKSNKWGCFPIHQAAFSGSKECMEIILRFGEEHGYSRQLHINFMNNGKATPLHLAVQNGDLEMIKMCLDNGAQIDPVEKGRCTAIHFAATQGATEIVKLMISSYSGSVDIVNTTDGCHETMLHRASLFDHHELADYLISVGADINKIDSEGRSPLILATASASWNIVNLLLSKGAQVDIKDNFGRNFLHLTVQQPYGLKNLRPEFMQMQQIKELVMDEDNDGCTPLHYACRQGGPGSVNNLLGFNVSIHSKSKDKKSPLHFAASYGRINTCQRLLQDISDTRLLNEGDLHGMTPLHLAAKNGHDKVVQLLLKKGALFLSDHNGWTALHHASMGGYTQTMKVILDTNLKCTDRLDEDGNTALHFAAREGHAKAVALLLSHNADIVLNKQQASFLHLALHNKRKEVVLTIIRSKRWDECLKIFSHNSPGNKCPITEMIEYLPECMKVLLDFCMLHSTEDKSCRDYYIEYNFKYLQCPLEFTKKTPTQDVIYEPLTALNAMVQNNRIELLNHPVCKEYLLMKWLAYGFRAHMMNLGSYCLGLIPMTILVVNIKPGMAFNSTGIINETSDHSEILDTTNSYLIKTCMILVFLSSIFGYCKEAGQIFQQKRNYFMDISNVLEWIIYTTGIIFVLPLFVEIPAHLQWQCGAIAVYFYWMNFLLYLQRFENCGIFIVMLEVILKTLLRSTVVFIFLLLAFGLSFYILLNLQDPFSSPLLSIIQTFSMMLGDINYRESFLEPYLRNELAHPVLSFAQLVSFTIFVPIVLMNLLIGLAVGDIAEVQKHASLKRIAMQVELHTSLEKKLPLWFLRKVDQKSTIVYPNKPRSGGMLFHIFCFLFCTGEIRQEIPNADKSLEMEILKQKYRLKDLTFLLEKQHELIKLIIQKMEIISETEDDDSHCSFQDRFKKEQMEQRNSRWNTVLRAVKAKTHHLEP
How it was run: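 TRPA1-expressing CHO-TREX cells, channel expression induced with tetracycline (0.5 µg/mL human, 1 µg/mL mouse or rat). Cells loaded with Fluo4-AM for 90 min at room temperature, washed, then test agent added in HBSS/20 mM HEPES/2.5 mM probenecid/0.1% BSA. Agonist added 10 min later at EC80: human cinnamaldehyde 30 µM, AITC 2.5 µM, dibenzoxazepine-carboxamide 5 nM; rat and mouse cinnamaldehyde 40 µM. FLIPR calcium flux; mean of triplicates fitted to sigmoidal dose-response curves.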

Rattus norvegicus = assay: Induction of hyperthermia in naive rat at 10 to 100 mg/kg, po after 1 to 6 hrs; type: organism-based; design: route oral; details: in vivo
How it was run: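 Rat rectal temperature measured by probe before and 1, 3 and 6 h after oral vehicle (0.5% methylcellulose/0.5% Tween 80) or 10, 30 or 100 mg/kg p.o. WIN55,212-2 (6 mg/kg s.c.) served as comparator.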

[4] = Volume of distribution at steady state in Balb/C mouse at 5 mg/kg, iv; type: ADME, organism-based; design: dose 5 mg/kg, route intravenous; details: in vivo, read-out: Vdss
How it was run: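 Balb/C mice given 5 mg/kg i.v. at 2.5 mg/mL in 10% EtOH/30% PEG300/60% solutol.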

CHO-K1 = assay: Selectivity ratio of IC50 for human TRPV1 expressed in CHOK1 cells to IC50 for human TRPA1 expressed in CHO-TREX cells; type: cell-based
How it was run: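 Stable hTRPV1 CHO-K1 and tetracycline-induced (0.5 µg/mL) hTRPA1 CHO-TREX cells were loaded with Fluo4-AM for 90 min at room temperature and read on FLIPR. Antagonist preincubation was 10 min before EC80 agonist: capsaicin 40 nM (TRPV1); cinnamaldehyde 30 µM, AITC 2.5 µM or dibenzoxazepine carboxamide 5 nM (TRPA1). Buffer contained probenecid and BSA. IC50s were fitted from triplicate means of max−min calcium signal.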

[5] = Cmax in Wistar rat at 10 mg/kg, po; type: ADME, organism-based; design: dose 10 mg/kg, route oral; details: in vivo
How it was run: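 Male Wistar rats dosed orally at 10 mg/kg as a suspension in 0.5% methylcellulose/0.5% Tween80.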

Cc1cc2[nH]ncc2cc1-c1ccccc1C(F)(F)F
inhibition [1]: 0% | IC50 [2]: > 30 µM | IC50 [3]: 0.02 µM | inhibition [3]: 100% | Activity (Rattus norvegicus): Non-toxic | Vd [4]: 4.07 L/kg | Ratio IC50 (CHO-K1): > 100 | Cmax [5]: 3.53 µM
